Legend:
Prothrombin [1] = target: T1, Prothrombin (Homo sapiens, UniProt P00734); assay: In vitro inhibition of human thrombin.
Serine protease 1 [2] = target: T2, Serine protease 1 (Homo sapiens, UniProt P07477); assay: In vitro inhibition of human trypsin.
In short: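 Human pancreatic trypsin, chromogenic substrate S2222, 50 mM HEPES/150 mM NaCl pH 8.0. Kinetic assay over 15 min after starting with substrate at four concentrations. Ki taken from 1/V versus 1/S plot.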

[3] = Plasma clearance in Male Sprague-Dawley rats after intravenous administration at a dose of 10 mg/kg; type: ADME, organism-based; design: dose 10 mg/kg, route intravenous; conditions: rat
In short: (§1)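 PK: male Sprague–Dawley rats (n = 3 per sampling time) given saline solution as rapid iv bolus via caudal vein; Beagle dogs (n = 2) given constant-rate iv infusion over 15 min via saphenous vein. Plasma collected into lithium heparin; drug measured by LCMS with internal standard after solid-phase extraction at pH 6.0. Parameters derived by computational PK analysis.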

[4] = Beta-elimination half-life in Male Sprague-Dawley rats after intravenous administration at a dose of 10 mg/kg; type: ADME, organism-based; design: dose 10 mg/kg, route intravenous; conditions: rat, in vivo; in short: as §1
[5] = Oral bioavailability in rat (Sprague-Dawley) (male) (dose 50 mg/kg p.o.); type: ADME, organism-based; conditions: in vivo
In short: (§2)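 Oral bioavailability: compound in water given by gavage to male Sprague–Dawley rats (n = 3 per sampling time) and Beagle dogs (n = 2). Plasma collected into lithium heparin (dog saphenous cannula, conscious; rat vena cava under halothane). Drug quantified by LCMS, compared with iv saline dosing; parameters from computational PK analysis.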

[6] = Volume of distribution in Male Sprague-Dawley rats after intravenous administration at a dose of 10 mg/kg; type: ADME, organism-based; design: dose 10 mg/kg, route intravenous; conditions: rat, in vivo, read-out: Volume; in short: as §1
[7] = Oral bioavailability in Beagle dogs after Per oral administration at dose of 2(mg/kg); type: ADME, organism-based, Canis lupus familiaris; conditions: dog, in vivo; in short: as §2
[8] = Plasma clearance in Beagle dogs after intravenous administration at a dose of 1 mg/kg; type: ADME, organism-based, Canis lupus familiaris; design: dose 1 mg/kg, route intravenous; conditions: dog; in short: as §1
[9] = Volume of distribution in Beagle dogs after intravenous administration at a dose of 1 mg/kg; type: ADME, organism-based, Canis lupus familiaris; design: dose 1 mg/kg, route intravenous; conditions: dog, in vivo, read-out: Volume; in short: as §1
[10] = Beta-elimination half-life in Beagle dogs after intravenous administration at a dose of 1 mg/kg; type: ADME, organism-based, Canis lupus familiaris; design: dose 1 mg/kg, route intravenous; conditions: dog, in vivo; in short: as §1
Prothrombin [11] = target: T1, Prothrombin; assay: Percentage inhibition against of human thrombin at dose of 10 X E-6 M
Serine protease 1 [12] = target: T2, Serine protease 1; assay: Percentage inhibition against human trypsin at dose of 10 X E-5 M
Prothrombin [13] = target: T1, Prothrombin; assay: Percentage inhibition against human thrombin at dose of 10 X E-6 M
Serine protease 1 [14] = target: T2, Serine protease 1; assay: Percentage inhibition against human trypsin at dose of 10 X E-4 M
Serine protease 1 [15] = target: T2, Serine protease 1; assay: Percentage inhibition effect human trypsin at dose of 10 X E-4 M
Prothrombin [16] = target: T1, Prothrombin; assay: Percentage inhibition effect of human thrombin at dose of 10 X E-6 M
[17] = Oral bioavailability in Beagle dogs after Per oral administration at dose of 50(mg/kg); type: ADME, organism-based, Canis lupus familiaris; conditions: dog, in vivo, 10 mg/kg, in the assay text read “10(mg/kg)” for “50(mg/kg)”; in short: as §2
[18] = Alpha-elimination half-life in Male Sprague-Dawley rats after intravenous administration at a dose of 10 mg/kg; type: ADME, organism-based; design: dose 10 mg/kg, route intravenous; conditions: rat, in vivo; in short: as §1
[19] = target: T3, Coagulation factor VII (Homo sapiens) (UniProt P08709); assay: Percentage inhibition of Coagulation factor VIIa (FVIIa) at a concentration of 10 X E-4 M from human plasma; type: cell-free
T3 sequence (whole entry): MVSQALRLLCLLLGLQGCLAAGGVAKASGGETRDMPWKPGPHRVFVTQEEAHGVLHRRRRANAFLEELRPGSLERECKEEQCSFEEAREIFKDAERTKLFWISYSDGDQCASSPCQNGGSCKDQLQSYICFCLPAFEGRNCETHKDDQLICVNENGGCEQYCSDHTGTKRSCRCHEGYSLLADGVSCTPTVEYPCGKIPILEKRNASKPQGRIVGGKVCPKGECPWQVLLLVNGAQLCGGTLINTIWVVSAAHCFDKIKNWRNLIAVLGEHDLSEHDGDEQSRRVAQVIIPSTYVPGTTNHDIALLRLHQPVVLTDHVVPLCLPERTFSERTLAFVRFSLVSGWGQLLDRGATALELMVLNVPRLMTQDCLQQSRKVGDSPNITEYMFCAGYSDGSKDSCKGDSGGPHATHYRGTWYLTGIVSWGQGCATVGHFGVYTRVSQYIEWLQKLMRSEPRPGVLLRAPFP
In short: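 Human plasma FVIIa, 0.06 μg/mL final, plus recombinant tissue factor at 0.12 μg/mL final; substrate N-methylsulfonyl-D-Phe-Pro-Arg-pNA. Buffer 50 mM TRIS/100 mM NaCl pH 7.5. Compound preincubated with enzyme 15 min at room temperature, then substrate added; 30 min at 30 °C; OD 405 nm; percentage inhibition from triplicates.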

Coagulation factor X = Coagulation factor X (Bos taurus, UniProt P00743); assay: Inhibitory effect on Coagulation factor Xa (FXa) from bovine plasma; type: cell-free
Coagulation factor X, sequence (P00743 41-180 limits assumed): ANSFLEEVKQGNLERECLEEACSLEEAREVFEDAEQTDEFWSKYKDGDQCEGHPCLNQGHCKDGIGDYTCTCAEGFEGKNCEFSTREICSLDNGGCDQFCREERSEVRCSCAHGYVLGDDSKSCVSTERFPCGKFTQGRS
Coagulation factor X, sequence (P00743 234-492 limits assumed): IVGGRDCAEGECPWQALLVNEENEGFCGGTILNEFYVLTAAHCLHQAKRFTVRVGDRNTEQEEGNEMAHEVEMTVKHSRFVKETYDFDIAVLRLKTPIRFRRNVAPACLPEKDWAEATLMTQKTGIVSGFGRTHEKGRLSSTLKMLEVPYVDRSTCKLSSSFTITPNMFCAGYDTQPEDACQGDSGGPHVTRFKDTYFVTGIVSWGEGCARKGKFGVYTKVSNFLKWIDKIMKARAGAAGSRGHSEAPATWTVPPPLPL
In short: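 Bovine plasma FXa, 0.02 U/mL final, with S2222 at 0.2 mM final, in 50 mM HEPES/150 mM NaCl pH 7.5. Aqueous compound dilutions preincubated with enzyme 15 min at room temperature, then substrate added; OD 405 nm read after 30 min at 30 °C. IC50 from triplicate eight-concentration curves; Ki via Cheng–Prusoff using substrate Km.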

[20] = Plasma clearance in Beagle dogs after intravenous administration at a dose of 1 mg/kg; conditions: dog
[21] = Volume of distribution in Beagle dogs after intravenous administration at a dose of 1 mg/kg; conditions: dog, in vivo
[22] = Beta-elimination half-life in Beagle dogs after intravenous administration at a dose of 1 mg/kg; conditions: dog, in vivo
[23] = Alpha-elimination half-life in Beagle dogs after intravenous administration at a dose of 1 mg/kg; conditions: dog, in vivo

T2 sequence (P07477 whole entry): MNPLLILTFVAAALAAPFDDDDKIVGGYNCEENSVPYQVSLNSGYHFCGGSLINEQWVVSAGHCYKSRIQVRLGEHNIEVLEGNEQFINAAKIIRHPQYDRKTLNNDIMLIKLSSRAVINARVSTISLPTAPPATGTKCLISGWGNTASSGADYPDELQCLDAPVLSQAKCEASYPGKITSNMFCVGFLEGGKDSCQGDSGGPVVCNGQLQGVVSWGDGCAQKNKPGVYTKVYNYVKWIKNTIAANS

Work on `N=C(N)N1CCC(OCCC2CCCCN2C(=O)[C@H](CC(=O)O)NC2CCCCC2)CC1` (stereo partly specified) yielded a Ki (Prothrombin [1]) of 7.1 nM and a Ki (Serine protease 1 [2]) of 2900 nM.
`N=C(N)N1CCC(OCCC2CCCCN2C(=O)[C@H](CC(=O)O)NC2CCCCCCC2)CC1` (stereo partly specified) showed a Ki (Prothrombin [1]) of 1.3 nM and a Ki (Serine protease 1 [2]) of 720 nM.
In the case of `CCN(C1CCCCC1)[C@@H](CC(=O)O)C(=O)N1CCCCC1CCOC1CCN(C(=N)N)CC1` (stereo partly specified), the Ki (Prothrombin [1]) is reported as 16 nM and the Ki (Serine protease 1 [2]) is reported as 5000 nM.
Molecule `N=C(N)N1CCC(OCC[C@@H]2CCCCN2C(=O)[C@H](CC(=O)O)NC2CCCCCC2)CC1` has a Ki (Prothrombin [1]) of 1.1 nM and a Ki (Serine protease 1 [2]) of 700 nM.
`N=C(N)N1CCC(OCCC2CCCCN2C(=O)[C@@H](Cc2ccccc2)NCC(=O)O)CC1` (stereo partly specified) gave a Ki (Prothrombin [1]) of 370 nM and a Ki (Serine protease 1 [2]) of 7900 nM.
In the case of `CC1=CCN(C(=O)[C@H](Cc2cccc(C(=N)N)c2)NS(=O)(=O)c2ccc3c(c2)CCN(C)CC3)[C@@H](C(=O)O)C1`, the clearance [3] is reported as 11 mL/min/kg, the half-life [4] is reported as 48 min and the bioavailability [5] is reported as 16%. For the same molecule, the Vd [6] was 0.6 L/kg, the bioavailability [7] was 37% and the clearance [8] was 6.9 mL/min/kg. It also gave a Vd [9] of 0.53 L/kg and a half-life [10] of 54 min.
For `CCC(CC)N[C@@H](CC(=O)O)C(=O)N1CCCC[C@H]1CCOC1CCN(C(=N)N)CC1`, the Ki (Prothrombin [1]) was 9.8 nM and the Ki (Serine protease 1 [2]) was 1400 nM.
Molecule `CCS(=O)(=O)N[C@H](Cc1ccccc1)C(=O)N1CCC[C@H]1C(=O)NCC1CCN(C(=N)N)CC1` has a Ki (Prothrombin [1]) of 15 nM.
With `N=C(N)N1CCC(OCCC2CCCCN2C(=O)[C@H](CC(=O)O)NC2CCOCC2)CC1` (stereo partly specified) the inhibition (Prothrombin [11]) was 42% and the inhibition (Serine protease 1 [12]) was 23%.
In the case of `N=C(N)N1CCC(OCC[C@@H]2CCCCN2C(=O)[C@H](CC(=O)O)NCc2ccccc2)CC1`, the inhibition (Prothrombin [13]) is reported as 24% and the Ki (Serine protease 1 [2]) is reported as 9200 nM.
In the case of `N=C(N)c1ccc(OCC[C@H]2CCCCN2C(=O)[C@@H](CC2CCCCC2)NCC(=O)O)cc1`, the Ki (Prothrombin [1]) is reported as 120 nM and the Ki (Serine protease 1 [2]) is reported as 7300 nM.
With `N=C(N)N1CCC(OCCC2CCCCN2C(=O)[C@H](CC(=O)O)NC2CCCC2)CC1` (stereo partly specified) the Ki (Prothrombin [1]) was 32 nM and the Ki (Serine protease 1 [2]) was 5000 nM.
Work on `N=C(N)N1CCC(OCCC2CCCCN2C(=O)[C@@H](CC2CCCCC2)NCC(=O)O)CC1` (stereo partly specified) yielded a Ki (Prothrombin [1]) of 0.96 nM and a Ki (Serine protease 1 [2]) of 370 nM.
For `CN(C1CCCOC1)[C@@H](CC(=O)O)C(=O)N1CCCC[C@H]1CCOC1CCN(C(=N)N)CC1` (stereo partly specified), the inhibition (Prothrombin [11]) was 16% and the inhibition (Serine protease 1 [14]) was 48%.
With `N=C(N)N1CCC(OCCC2CCCCN2C(=O)[C@H](CC(=O)O)NCC2CCCCC2)CC1` (stereo partly specified) the Ki (Prothrombin [1]) was 16 nM and the Ki (Serine protease 1 [2]) was 1600 nM.
For `CN(C)CCN(C1CCCCC1)[C@@H](CC(=O)O)C(=O)N1CCCCC1CCOC1CCN(C(=N)N)CC1` (stereo partly specified), the inhibition (Serine protease 1 [15]) was 0% and the inhibition (Prothrombin [16]) was 0%.
In the case of `CN(C1CCCCC1)[C@@H](CCC(=O)O)C(=O)N1CCCC[C@H]1CCOC1CCN(C(=N)N)CC1`, the Ki (Prothrombin [1]) is reported as 1.8 nM and the Ki (Serine protease 1 [2]) is reported as 550 nM.
In the case of `N=C(N)c1ccc(OCC[C@@H]2CCCCN2C(=O)[C@@H](CC2CCCCC2)NCC(=O)O)cc1`, the Ki (Prothrombin [1]) is reported as 0.37 nM and the Ki (Serine protease 1 [2]) is reported as 89 nM.
`CN(C1CCC=CCC1)[C@@H](CC(=O)O)C(=O)N1CCCC[C@H]1CCOC1CCN(C(=N)N)CC1` showed a Ki (Prothrombin [1]) of 0.8 nM and a Ki (Serine protease 1 [2]) of 1100 nM.
For `CN(C1CCCCCC1)[C@@H](CC(=O)O)C(=O)N1CCCC[C@H]1CCOC1CCN(C(=N)N)CC1`, the Ki (Prothrombin [1]) was 0.53 nM and the Ki (Serine protease 1 [2]) was 810 nM.
For `CN(C1CCCCC1)[C@@H](CC(=O)O)C(=O)N1CCCC[C@H]1CCOC1CCN(C(=N)N)CC1`, the clearance [3] was 21.2 mL/min/kg, the bioavailability [17] was 9% and the half-life [18] was 7.2 min. The half-life [4] was 48 min, the bioavailability [5] was 2% and the Vd [6] was 0.31 L/kg. For the same molecule, the inhibition [19] was 38.7%, the Ki (Coagulation factor X) was 4970 nM and the Ki (Prothrombin [1]) was 2.17 nM. For the same molecule, the Ki (Serine protease 1 [2]) was 1930 nM, the clearance [20] was 6.4 mL/min/kg and the Vd [21] was 0.53 L/kg. For the same molecule, the half-life [22] was 60 min and the half-life [23] was 9.6 min.
Work on `CN1CCC(N[C@@H](CC(=O)O)C(=O)N2CCCC[C@H]2CCOC2CCN(C(=N)N)CC2)CC1` yielded a Ki (Prothrombin [1]) of 90 nM and a Ki (Serine protease 1 [2]) of 4800 nM.
